Experimental data from ChEMBL document CHEMBL5715960, “Epigenetic Co-Deregulation of EZH2/TET1 is a Senescence-Countering, Actionable Vulnerability in Triple-Negative Breast Cancer” (Theranostics, 2019).
The source made the active and inactive calls. The rule behind the calls is not given here.

Key:
[1] = tested on: MDA-MB-231; assay: Downregulation of EZH2 protein expression in human MDA-MB-231 cells at 2 uM for 2 days by immunoblot analysis; type: functional, cell-based; settings: time 2.0 day
[2] = tested on: MDA-MB-436; assay: Antiproliferative activity against human MDA-MB-436 cells assessed as increase in cell death at 10 uM for 2 days by Guava viacount assay; type: functional, cell-based; settings: time 2.0 day
How it was run: (§1)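 Cells plated at 2 × 10^4 (24-well) or 1 × 10^5 (12-well), exposed to a range of GSK343 concentrations for 2 days against DMSO solvent control; cell number and viability read by Guava ViaCount flow cytometry, relative to DMSO. Triplicate; mean ± SD.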

[3] = tested on: MDA-MB-453; assay: Antiproliferative activity in human MDA-MB-453 cells assessed as increase in SA-beta-gal positive cells at 2 uM for 5 days by SA-beta-gal staining analysis; type: functional, cell-based; settings: time 5.0 day
How it was run: (§2)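 GSK343 2 µM or DMSO for 5 days, then chromogenic SA-β-gal staining and counting of positive cells. Triplicate; mean ± SD.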

[4] = tested on: MDA-MB-436; assay: Effect on human MDA-MB-436 cells expressing shTET1 assessed as increase in H3K9me3 cascade by immunoblot analysis; type: functional, cell-based
[5] = tested on: MDA-MB-231; assay: Effect on human MDA-MB-231 cells assessed as increase in TET1 level at 2 uM in presence of adriamycin by immunoblot analysis; type: functional, cell-based
How it was run: (§3)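 Immunoblot of MDA-MB-231 and MCF7 lysates after 0.005 µg/ml adriamycin with or without 2 µM GSK343, or DMSO. α-Tubulin and total H3 used as loading controls.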

[6] = tested on: MDA-MB-361; assay: Cytotoxicity against human MDA-MB-361 cells assessed as increase in cell death at 10 uM for 2 days by Guava viacount assay; type: toxicity, cell-based; settings: mda-mb-361, 48 h, time 2 day; how it was run: as §1
[7] = tested on: MDA-MB-231; assay: Upregulation of CDKN1A gene in human MDA-MB-231 cells at 2 uM by qRT-PCR analysis; type: functional, cell-based
How it was run: (§4)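 Relative transcript levels measured by qRT-PCR in cells treated with 2 µM inhibitor, normalised to DMSO-treated control cells. Triplicate experiments unless stated otherwise; mean ± SD reported; unpaired two-tailed Student's t-test at p < 0.05.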

[8] = tested on: MDA-MB-231; assay: Antiproliferative activity against human MDA-MB-231 cells assessed as increase in cell death at 10 uM for 2 days by Guava viacount assay; type: functional, cell-based; settings: time 2.0 day; how it was run: as §1
[9] = tested on: MDA-MB-436; assay: Downregulation of EZH2 in human MDA-MB-436 cells at 2 uM for 2 days by immunoblot analysis; type: functional, cell-based; settings: time 2.0 day
[10] = tested on: MDA-MB-436; assay: Upregulation of TP53 gene in human MDA-MB-436 cells at 2 uM by qRT-PCR analysis; type: functional, cell-based; how it was run: as §4
[11] = tested on: MDA-MB-231; assay: Effect on human MDA-MB-231 cells expressing shTET1 assessed as increase in H3K9me3 cascade by immunoblot analysis; type: functional, cell-based
[12] = tested on: MDA-MB-231; assay: Effect on human MDA-MB-231 cells assessed as apoptotic phenotype by measuring increase in BAX expression level at 2 uM in presence of adriamycin by immunoblot analysis; type: functional, cell-based
How it was run: (§5)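 Immunoblot of cell lysates after 0.05 µg/ml adriamycin alone, with 2 µM GSK343, or DMSO. α-Tubulin and total H3 used as loading controls.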

[13] = tested on: MCF7; assay: Cytotoxicity against human MCF7 cells at 0.5 to 2 uM for 2 days by Guava viacount assay; type: toxicity, cell-based; settings: mcf7, 48 h, dose 0.5-2 µM, time 2 day; how it was run: as §1
[14] = tested on: BT-474; assay: Antiproliferative activity in human BT-474 cells assessed as increase in SA-beta-gal positive cells at 2 uM for 5 days by SA-beta-gal staining analysis; type: toxicity, cell-based; settings: bt-474, 120 h, time 5 day; how it was run: as §2
[15] = tested on: MCF7; assay: Effect on human MCF7 cells assessed as increase in TET1 transcription by qRT-PCR analysis; type: functional, cell-based
How it was run: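 qRT-PCR of TET1, TET2 and TET3 transcripts in breast cancer cells exposed to GSK343 (2 µM unless otherwise indicated), shown relative to DMSO-treated cells. Mean ± SD, triplicate unless stated.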

[16] = tested on: MDA-MB-436; assay: Effect on human MDA-MB-436 cells assessed as apoptotic phenotype by measuring increase in PUMA expression level at 2 uM in presence of adriamycin by immunoblot analysis; type: functional, cell-based; how it was run: as §5
[17] = tested on: MDA-MB-231; assay: Downregulation of E2F1 in human MDA-MB-231 cells at 2 uM for 2 days by immunoblot analysis; type: functional, cell-based; settings: time 2.0 day
[18] = tested on: MDA-MB-436; assay: Effect on human MDA-MB-436 cells assessed as apoptotic phenotype by measuring increase in p53 expression level at 2 uM in presence of adriamycin by immunoblot analysis; type: functional, cell-based; how it was run: as §5
[19] = tested on: MDA-MB-231; assay: Effect on human MDA-MB-231 cells expressing shTET1 assessed as increase in p21 cascade by immunoblot analysis; type: functional, cell-based
[20] = tested on: MDA-MB-436; assay: Antiproliferative activity in human MDA-MB-436 cells expressing vector assessed as increase in SA-beta-gal positive cells by SA-beta-gal staining analysis (reference value: 10.3+/-3.7%); type: functional
[21] = tested on: MCF7; assay: Induction of cell cycle arrest in human MCF7 cells assessed as accumulation of cells at G1 phase measured at 2 uM by BrdU/PI staining based flow cytometric analysis (reference value: 65.2%); type: functional
[22] = tested on: MCF7; assay: Induction of cell cycle arrest in human MCF7 cells assessed as accumulation of cells at S phase measured at 2 uM by BrdU/PI staining based flow cytometric analysis (reference value: 27.7%); type: functional
[23] = tested on: MDA-MB-436; assay: Effect on […] in human MDA-MB-436 cells assessed as repression in TET1 promoter EZH2 by ChiP-qPCR analysis; type: functional, cell-based
How it was run: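 Cells treated with GSK343 or DMSO; chromatin immunoprecipitated with anti-EZH2 or anti-H3K27me3 antibody and quantified by qPCR with primers for the TET1 promoter; input as internal control, IgG as negative control.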

[24] = tested on: MDA-MB-436; assay: Effect on human MDA-MB-436 cells expressing shTET1 assessed as increase in p21 cascade by immunoblot analysis; type: functional, cell-based
[25] = tested on: MDA-MB-231; assay: Antiproliferative activity against human MDA-MB-231 cells assessed as downregulation of cyclin A by immunoblot analysis; type: functional, cell-based
How it was run: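 Cells exposed to GSK343 at 2 µM (standard level unless stated otherwise), lysed and immunoblotted; α-tubulin and total H3 as loading controls.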

[26] = tested on: MDA-MB-231; assay: Effect on human MDA-MB-231 cells assessed as decrease in H3K27me3 level at 2 uM in presence of adriamycin by immunoblot analysis; type: functional, cell-based; how it was run: as §3
[27] = tested on: MDA-MB-361; assay: Cytotoxicity against human MDA-MB-361 cells at 0.5 to 2 uM for 2 days by Guava viacount assay; type: toxicity, cell-based; settings: mda-mb-361, 48 h, dose 0.5-2 µM, time 2 day; how it was run: as §1
[28] = tested on: MDA-MB-231; assay: Induction of apoptosis in human MDA-MB-231 cells assessed as increase in accumulation of cells at G1 phase in presence of adriamycin by BrdU/PI-based cell cycle analysis; type: functional
How it was run: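 Cell cycle by BrdU/PI staining and flow cytometry, giving G1, S and G2 fractions. Cells received 0.005 µg/ml adriamycin with or without 2 µM GSK343, or DMSO. Mean ± SD.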

[29] = tested on: MDA-MB-436; assay: Effect on human MDA-MB-436 cells expressing shTET1 assessed as reduction in cyclinA by immunoblot analysis; type: functional, cell-based
[30] = tested on: MDA-MB-436; assay: Upregulation of […] signalling in human MDA-MB-436 cells at 2 uM for 2 days by immunoblot analysis; type: functional, cell-based; settings: time 2.0 day
[31] = tested on: MDA-MB-231; assay: Downregulation of EZH2 transcription in human MDA-MB-231 cells at 2 uM for 2 days by immunoblot analysis; type: functional, cell-based; settings: time 2.0 day

CCCc1cc(C)[nH]c(=O)c1CNC(=O)c1cc(-c2ccnc(N3CCN(C)CC3)c2)cc2c1cnn2C(C)C
Activity [1]: Active
Activity [2]: Active
Activity [3]: Active
Activity [4]: inactive
Activity [5]: Active
Activity [6]: Non-Toxic
Activity [7]: Active
Activity [8]: Active
Activity [9]: Active
Activity [10]: Active
Activity [11]: inactive
Activity [12]: Active
Activity [13]: Non-Toxic
Activity [14]: Non-Toxic
Activity [15]: inactive
Activity [16]: Active
Activity [17]: Active
Activity [18]: Active
Activity [19]: inactive
Activity [20]: 46.4%
Activity [21]: 66.1%
Activity [22]: 22.8%
Activity [23]: Active
Activity [24]: inactive
Activity [25]: Active
Activity [26]: Active
Activity [27]: Non-Toxic
Activity [28]: Active
Activity [29]: inactive
Activity [30]: Active
Activity [31]: Active
